In publication PMC11185543 (bioRxiv, 2024):
Where a SMILES comes first, the peptide text is derived from it. The star is where a group is joined. Cbz = O=C(OCc1ccccc1)*

Tests used:
[1] = test system: human islets; experiment: Polyribosome profiling of human islets treated with proinflammatory cytokines; type: cell-based; conditions: 50 nM with IFN-γ + IL-1β
Outline: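 Human islets were pretreated 1 h with vehicle or test compound (50 nM), then exposed 18–24 h to 1000 IU/mL IFN-γ + 50 IU/mL IL-1β. Translation was halted with 50 μg/mL cycloheximide for 10 min, and lysates were made in buffer pH 7.5 with 10 mM MgCl2. Lysates were run on a 50–10% sucrose gradient (40,000 rpm, 2 h, 4°C) and fractionated with A254 monitoring. Fraction RNA was quantified by qRT-PCR relative to input.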

[2] = test system: NOD mice; experiment: Insulitis score in prediabetic NOD mice after two weeks of treatment; type: in vivo; conditions: 0.25 or 2.5 mg/kg intraperitoneal for 2 weeks
Outline: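 Female NOD mice, 6 weeks old, received vehicle (5% DMSO, 2% Tween 80, 20% PEG400, saline) or test compound by intraperitoneal injection for two weeks. Pancreata were fixed in 4% paraformaldehyde, paraffin-embedded and sectioned. Islet infiltration was scored 1–4: none, <50% circumference, >50% circumference, intra-islet. N=4–5 mice per group; mean ±SEM; ANOVA.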

[3] = test system: NOD mice; experiment: β cell mass in NOD mice after two weeks of treatment; type: in vivo; conditions: 0.25 or 2.5 mg/kg intraperitoneal for 2 weeks
Outline: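 Female NOD mice, 6 weeks old, were given test compound or vehicle (5% DMSO, 2% Tween 80, 20% PEG400, saline) intraperitoneally for two weeks. Pancreata were fixed in 4% paraformaldehyde, paraffin-embedded, sectioned and stained for insulin. β cell mass was derived from insulin+ area relative to whole pancreas area. N=4–5 mice per group; mean ±SEM; ANOVA.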

[4] = test system: PD-L1; type: cell-based, human; conditions: 10 μM concurrent with cytokines 18–24 h, GOLM1 siRNA, EndoC-βH1 cells
Outline: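 EndoC-βH1 cells (low-glucose DMEM, 2% BSA, nicotinamide, β-mercaptoethanol, matrigel-fibronectin coating) had 1 h pretreatment with DMSO or test compound (50 nM). They were then co-treated 18–24 h with 1000 IU/mL IFN-γ + 50 IU/mL IL-1β. For knockdown, Accell GOLM1 siRNA was used and protein was taken 72–96 h later. Proteasome blockade was 10 μM MG132 with cytokines 18–24 h, starting 72 h post-knockdown. Immunoblot; N=3 biological replicates; ANOVA.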

[5] = test system: p-GCN2; experiment: Immunoblot for p-GCN2 in mouse embryonic fibroblasts; type: cell-based; conditions: 6 h, MEFs
Outline: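 MEFs grown in DMEM with 10% FBS were exposed to test compound (1 μM or 100 nM) or DMSO for 6 h. Protein lysates were collected and immunoblotted.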

O=C(COc1ccc(Cl)cc1)NC1CCC(NC(=O)COc2ccc(Cl)cc2)CC1 (stereo not drawn) [ISRIB]
RNA sedimenting with polysomes (translation initiation blockade) [1]: recovery of the RNA sedimenting with polysomes
insulitis [2]: significant reduction in insulitis
β cell mass [3]: no effect on β cell mass

CC(C)C[C@@H](C=O)NC(=O)[C@H](CC(C)C)NC(=O)[C@H](CC(C)C)NC(=O)OCc1ccccc1 [MG132] (Cbz-Leu-Leu-Leu-aldehyde)
attenuation of PD-L1 levels upon GOLM1 knockdown [4]: partially reversed

O=C(CC1NCCCC1O)Cn1cnc2cc(Br)c(Cl)cc2c1=O (stereo not drawn) [halofuginone]
effect on p-GCN2 ([5]; 100 nM): robustly induces p-GCN2

C/C=C(/C)C(=O)O[C@H]1C(C)=C2[C@H]([C@@H]1OC(=O)CCCCCCC)[C@@](C)(OC(C)=O)C[C@H](OC(=O)CCC)[C@@]1(O)[C@H]2OC(=O)[C@@]1(C)O [thapsigargin]
effect on p-GCN2 ([5]; 1 μM): suppresses it
